Assays:
[1] = biological target: T1, Amine oxidase [flavin-containing] B (Homo sapiens, UniProt P27338); assay: Inhibition of human recombinant soluble MAO-B assessed as change in melting temperature at 100 uM after 20 mins by SYPRO orange staining-based fluorescence assay
T1 sequence (P27338 whole entry): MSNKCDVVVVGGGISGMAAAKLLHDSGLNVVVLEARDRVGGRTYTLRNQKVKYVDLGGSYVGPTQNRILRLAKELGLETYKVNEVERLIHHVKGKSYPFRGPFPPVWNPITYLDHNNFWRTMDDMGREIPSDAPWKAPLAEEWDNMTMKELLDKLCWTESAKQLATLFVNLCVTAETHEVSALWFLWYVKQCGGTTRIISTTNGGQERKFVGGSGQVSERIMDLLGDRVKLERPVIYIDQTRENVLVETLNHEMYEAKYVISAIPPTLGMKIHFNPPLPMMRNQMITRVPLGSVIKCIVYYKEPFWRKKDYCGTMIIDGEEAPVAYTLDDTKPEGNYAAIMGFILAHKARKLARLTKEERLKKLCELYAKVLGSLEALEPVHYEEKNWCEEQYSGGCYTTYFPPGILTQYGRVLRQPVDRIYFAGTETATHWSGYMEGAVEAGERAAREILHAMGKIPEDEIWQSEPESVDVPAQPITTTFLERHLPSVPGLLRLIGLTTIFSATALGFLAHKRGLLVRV
Summary of the method: (§1)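 It was preincubated with serial compound dilutions (0.5–10 µM or 1.7–100 µM) for 20 min at 4 °C in 10% DMSO. 1x SYPRO orange was then added and samples ramped 25–80 °C at 1 °C/s. Boltzmann Tm was taken from the ~50–70 °C region, and ΔTm = Tm(compound) − Tm(DMSO only).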

[2] = biological target: T1, Amine oxidase [flavin-containing] B; assay: Inhibition of human recombinant soluble MAO-B expressed in Pichia pastoris incubated for 30 mins prior to substrate addition measured after 60 mins by MAO-Glo assay
[3] = biological target: T1, Amine oxidase [flavin-containing] B; assay: Inhibition of human recombinant soluble MAO-B assessed as thermal shift after 20 mins by SYPRO orange staining-based fluorescence assay; summary of the method: as §1
[4] = biological target: T1, Amine oxidase [flavin-containing] B; assay: Inhibition of human recombinant microsomal MAO-B expressed in Pichia pastoris incubated for 30 mins prior to substrate addition measured after 60 mins by MAO-Glo assay
[5] = biological target: T2, Amine oxidase [flavin-containing] B (Rattus norvegicus, UniProt P19643); assay: Reversible inhibition of MAO-B in rat whole brain homogenate assessed as recovered activity at 100 times IC50 incubated for 60 mins followed by 6 washes by Amplex Red assay; type: tissue-based; design: scale not given: the % may be the effect or the level left; settings: 1 h
T2 sequence (P19643 whole entry): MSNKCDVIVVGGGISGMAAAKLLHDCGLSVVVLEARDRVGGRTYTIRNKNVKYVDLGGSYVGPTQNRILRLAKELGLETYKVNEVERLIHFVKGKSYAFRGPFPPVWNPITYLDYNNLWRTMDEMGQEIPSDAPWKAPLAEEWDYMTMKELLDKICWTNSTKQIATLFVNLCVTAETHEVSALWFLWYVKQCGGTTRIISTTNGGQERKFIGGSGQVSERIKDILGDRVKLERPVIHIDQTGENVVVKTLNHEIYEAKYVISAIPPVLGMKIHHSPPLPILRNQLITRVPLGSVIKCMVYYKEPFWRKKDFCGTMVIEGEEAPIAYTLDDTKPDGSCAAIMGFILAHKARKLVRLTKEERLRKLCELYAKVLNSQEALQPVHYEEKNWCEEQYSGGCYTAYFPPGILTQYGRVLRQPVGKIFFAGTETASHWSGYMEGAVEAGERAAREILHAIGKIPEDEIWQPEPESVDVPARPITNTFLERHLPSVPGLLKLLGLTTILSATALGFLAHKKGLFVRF

[6] = biological target: T2, Amine oxidase [flavin-containing] B; assay: Reversible inhibition of MAO-B in rat whole brain homogenate assessed as recovered activity at 100 times IC50 incubated for 60 mins followed by 3 washes by Amplex Red assay; type: tissue-based; design: scale not given: the % may be the effect or the level left; settings: 1 h
[7] = biological target: T2, Amine oxidase [flavin-containing] B; assay: Inhibition of MAO-B in rat whole brain homogenate; type: tissue-based
Summary of the method: (§2)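 Insoluble fraction of rat brain lysate was assayed with the non-selective MAO-Glo substrate. Dose–response curves were run against a matrix of fixed concentrations of an MAO-A-selective inhibitor (0.06–200 nM) and an MAO-B-selective inhibitor (0.05–50,000 nM), so that each isoform's contribution could be separated.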

[8] = biological target: T3, Amine oxidase [flavin-containing] A (Rattus norvegicus, UniProt P21396); assay: Inhibition of MAO-A in rat whole brain homogenate; type: tissue-based; summary of the method: as §2
T3 sequence (P21396 whole entry): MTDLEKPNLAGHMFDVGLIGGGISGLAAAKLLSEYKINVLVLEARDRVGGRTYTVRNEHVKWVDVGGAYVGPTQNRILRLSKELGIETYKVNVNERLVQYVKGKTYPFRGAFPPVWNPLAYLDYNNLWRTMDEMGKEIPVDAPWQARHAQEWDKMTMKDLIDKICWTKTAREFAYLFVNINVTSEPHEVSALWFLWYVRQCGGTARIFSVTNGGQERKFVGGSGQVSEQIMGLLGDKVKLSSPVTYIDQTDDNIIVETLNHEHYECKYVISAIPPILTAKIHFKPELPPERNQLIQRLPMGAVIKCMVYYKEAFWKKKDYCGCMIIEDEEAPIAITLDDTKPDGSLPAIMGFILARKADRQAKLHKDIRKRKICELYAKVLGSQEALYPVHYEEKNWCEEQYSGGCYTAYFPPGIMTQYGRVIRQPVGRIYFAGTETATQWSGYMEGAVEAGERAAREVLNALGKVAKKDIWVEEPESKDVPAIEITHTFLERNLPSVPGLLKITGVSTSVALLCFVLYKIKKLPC

[9] = biological target: T1, Amine oxidase [flavin-containing] B; assay: Inhibition of human recombinant soluble MAO-B assessed as change in melting temperature at 10 uM after 20 mins by SYPRO orange staining-based fluorescence assay

## NCCNC(=O)c1ccc(Cl)cc1
[1]
  deltaTm: 4.5 °C
[2]
  Ki: 32.2 nM
[3]
  EC50: 29000 nM
[4]
  Ki: 997 nM

## Cn1c(=O)c2c(nc(/C=C/c3cccc(Cl)c3)n2C)n(C)c1=O
[1]
  Activity: Not Active

## C[C@H](NCc1ccc(OCc2cccc(F)c2)cc1)C(N)=O [SAFINAMIDE]
[5]
  Activity: 100%
[6]
  Activity: 31%

## C#CCN(C)[C@H](C)Cc1ccccc1 [SELEGILINE]
[7]
  INH: < 200 nM
[8]
  INH: 781 nM

## N[C@@H]1C[C@H]1c1ccccc1.N[C@H]1C[C@@H]1c1ccccc1 (relative stereo) [TRANYLCYPROMINE]
[1]
  Activity: Not Active

## C#CCN(C)Cc1ccccc1 [PARGYLINE]
[9]
  deltaTm: 12.3 °C

## CCc1ccc(CCOc2ccc(CC3SC(=O)NC3=O)cc2)nc1 (stereo unspecified) [PIOGLITAZONE]
[1]
  deltaTm: 2.5 °C

## C#CCN[C@@H]1CCc2ccccc21 [RASAGILINE]
[9]
  deltaTm: 14.6 °C

## NCCNC(=O)c1ccc(Cl)cn1 [LAZABEMIDE]
[1]
  deltaTm: 7 °C
[5]
  Activity: 100%
[6]
  Activity: 74%

— ChEMBL document CHEMBL3399931, “Reversible and irreversible small molecule inhibitors of monoamine oxidase B (MAO-B) investigated by biophysical techniques” (Bioorg Med Chem, 2015)
